Assay results as given in PMC5812400 (ESMO Open, 2018).
“Also recorded” adds a separate entry of the source.

Test system: adult patients with advanced non-haematological malignancies
Assay: Safety and tolerability
Format: in vivo, human
Method in brief: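 Patients on milled oral capsules, fasted, in 28-day cycles. AEs and SAEs recorded from first dose through 30 days after last dose. Graded by NCI CTCAE v4.03 and coded to MedDRA v19.0. Relatedness to study drug judged by investigator.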

CC(C)n1nc(-c2ccc3oc(N)nc3c2)c2c(N)ncnc21 [TAK-228, Sapanisertib]
Drug-related AE: Dry mouth (QW 20 mg (n=7)): 0 n (%)
Drug-related AE: Fatigue (QW 20 mg (n=7)): 3 (43) n (%)
Drug-related AE: Hyperglycaemia (QW 20 mg (n=7)): 0 n (%)
Drug-related AE: Nausea (QW 20 mg (n=7)): 4 (57) n (%)
Drug-related AE: Pruritus (QW 20 mg (n=7)): 0 n (%)
Drug-related AE: Rash (maculopapular) (QW 20 mg (n=7)): 0 n (%)
Drug-related AE: Stomatitis (QW 20 mg (n=7)): 0 n (%)
Drug-related AE: Vomiting (QW 20 mg (n=7)): 2 (29) n (%)
Drug-related SAE (QW 20 mg (n=7)): 0 n (%)
Drug-related grade ≥3 AE (QW 20 mg (n=7)): 2 (29) n (%)
Grade ≥3 AE (QW 20 mg (n=7)): 5 (71) n (%)
Grade ≥3 AE: Abdominal pain (QW 20 mg (n=7)): 1 (14) n (%)
Grade ≥3 AE: Anaemia (QW 20 mg (n=7)): 1 (14) n (%)
Grade ≥3 AE: Diarrhoea (QW 20 mg (n=7)): 1 (14) n (%)
Grade ≥3 AE: Hypercalcaemia (QW 20 mg (n=7)): 0 n (%)
Grade ≥3 AE: Hyperglycaemia (QW 20 mg (n=7)): 0 n (%)
Grade ≥3 AE: Hypophosphataemia (QW 20 mg (n=7)): 0 n (%)
Grade ≥3 AE: Hypotension (QW 20 mg (n=7)): 2 (29) n (%)
Grade ≥3 AE: Nausea (QW 20 mg (n=7)): 1 (14) n (%)
Grade ≥3 AE: Vomiting (QW 20 mg (n=7)): 1 (14) n (%)
On-study deaths (QW 20 mg (n=7)): 0 n (%)
SAE (QW 20 mg (n=7)): 4 (57) n (%)
AE resulting in TAK-228 discontinuation (QW 30 mg (n=13)): 3 (23) n (%)
Drug-related AE (QW 30 mg (n=13)): 11 (85) n (%)
Drug-related AE: Asthaenia (QW 30 mg (n=13)): 0 n (%)
Drug-related AE: Decreased appetite (QW 30 mg (n=13)): 2 (15) n (%)
Drug-related AE: Dehydration (QW 30 mg (n=13)): 0 n (%)
Drug-related AE: Diarrhoea (QW 30 mg (n=13)): 2 (15) n (%)
Drug-related AE: Dry mouth (QW 30 mg (n=13)): 1 (8) n (%)
Drug-related AE: Fatigue (QW 30 mg (n=13)): 6 (46) n (%)
Drug-related AE: Hyperglycaemia (QW 30 mg (n=13)): 3 (23) n (%)
Drug-related AE: Nausea (QW 30 mg (n=13)): 5 (39) n (%)
Drug-related AE: Pruritus (QW 30 mg (n=13)): 1 (8) n (%)
Drug-related AE: Rash (maculopapular) (QW 30 mg (n=13)): 2 (15) n (%)
Drug-related AE: Stomatitis (QW 30 mg (n=13)): 2 (15) n (%)
Drug-related AE: Vomiting (QW 30 mg (n=13)): 7 (54) n (%)
Drug-related SAE (QW 30 mg (n=13)): 2 (15) n (%)
Drug-related grade ≥3 AE (QW 30 mg (n=13)): 4 (31) n (%)
Grade ≥3 AE (QW 30 mg (n=13)): 7 (54) n (%)
Grade ≥3 AE: Abdominal pain (QW 30 mg (n=13)): 1 (8) n (%)
Grade ≥3 AE: Anaemia (QW 30 mg (n=13)): 1 (8) n (%)
Grade ≥3 AE: Hypercalcaemia (QW 30 mg (n=13)): 2 (15) n (%)
Grade ≥3 AE: Hyperglycaemia (QW 30 mg (n=13)): 3 (23) n (%)
Grade ≥3 AE: Hypophosphataemia (QW 30 mg (n=13)): 1 (8) n (%)
Grade ≥3 AE: Hypotension (QW 30 mg (n=13)): 0 n (%)
Grade ≥3 AE: Nausea (QW 30 mg (n=13)): 1 (8) n (%)
Grade ≥3 AE: Vomiting (QW 30 mg (n=13)): 1 (8) n (%)
On-study deaths (QW 30 mg (n=13)): 1 (8) n (%)
SAE (QW 30 mg (n=13)): 6 (46) n (%)
AE resulting in TAK-228 discontinuation (QW Total (n=20)): 3 (15) n (%)
Drug-related AE (QW Total (n=20)): 16 (80) n (%)
Drug-related AE: Asthaenia (QW Total (n=20)): 1 (5) n (%)
Drug-related AE: Decreased appetite (QW Total (n=20)): 3 (15) n (%)
Drug-related AE: Dehydration (QW Total (n=20)): 1 (5) n (%)
Drug-related AE: Diarrhoea (QW Total (n=20)): 6 (30) n (%)
Drug-related AE: Dry mouth (QW Total (n=20)): 1 (5) n (%)
Drug-related AE: Fatigue (QW Total (n=20)): 9 (45) n (%)
Drug-related AE: Hyperglycaemia (QW Total (n=20)): 3 (15) n (%)
Drug-related AE: Nausea (QW Total (n=20)): 9 (45) n (%)
Drug-related AE: Pruritus (QW Total (n=20)): 1 (5) n (%)
Drug-related AE: Rash (maculopapular) (QW Total (n=20)): 2 (10) n (%)
Drug-related AE: Stomatitis (QW Total (n=20)): 2 (10) n (%)
Drug-related AE: Vomiting (QW Total (n=20)): 9 (45) n (%)
Drug-related SAE (QW Total (n=20)): 2 (10) n (%)
Drug-related grade ≥3 AE (QW Total (n=20)): 6 (30) n (%)
Grade ≥3 AE (QW Total (n=20)): 12 (60) n (%)
Grade ≥3 AE: Abdominal pain (QW Total (n=20)): 2 (10) n (%)
Grade ≥3 AE: Anaemia (QW Total (n=20)): 2 (10) n (%)
Grade ≥3 AE: Diarrhoea (QW Total (n=20)): 1 (5) n (%)
Grade ≥3 AE: Hypercalcaemia (QW Total (n=20)): 2 (10) n (%)
Grade ≥3 AE: Hyperglycaemia (QW Total (n=20)): 3 (15) n (%)
Grade ≥3 AE: Hypophosphataemia (QW Total (n=20)): 1 (5) n (%)
Grade ≥3 AE: Hypotension (QW Total (n=20)): 2 (10) n (%)
Grade ≥3 AE: Nausea (QW Total (n=20)): 2 (10) n (%)
Grade ≥3 AE: Vomiting (QW Total (n=20)): 2 (10) n (%)
On-study deaths (QW Total (n=20)): 1 (5) n (%)
SAE (QW Total (n=20)): 10 (50) n (%)
Asthaenic conditions, patients (QW arm): 60%
Drug-related AE of any grade: diarrhoea (QW arm): 30%
Drug-related AE of any grade: fatigue (QW arm): 45%
Drug-related AE of any grade: nausea (QW arm): 45%
Drug-related AE of any grade: vomiting (QW arm): 45%
Grade ≥3 AE: Abdominal pain (QW arm): 10%
Grade ≥3 AE: Anaemia (QW arm): 10%
Grade ≥3 AE: Hypercalcaemia (QW arm): 10%
Grade ≥3 AE: Hyperglycaemia (QW arm): 15%
Grade ≥3 AE: Hypotension (QW arm): 10%
Grade ≥3 AE: Nausea (QW arm): 10%
Grade ≥3 AE: Vomiting (QW arm): 10%
SAEs, patients (QW arm): 50%
Patients experiencing AEs (TAK-228 QD arm): 100%
Patients with drug-related AEs (TAK-228 QD arm): 94%
Patients experiencing AEs (TAK-228 QW arm): 95%
Patients with drug-related AEs (TAK-228 QW arm): 80%
AEs of interest (hyperglycaemia, rash, renal insufficiency, mucosal inflammation and asthaenic conditions), patients (all treatment arms): ≥ 10%
Most commonly reported drug-related AEs (fatigue, diarrhoea and nausea), patients (treatment period, across all treatment arms): ≥ 25%
On-study deaths and relatedness to study drugs (whole study, all arms): Three on-study deaths occurred, all considered unrelated to study drugs; also recorded: Three deaths occurred during the study, one in each treatment arm; none were considered related to study drugs
